Measurements as given in ChEMBL document CHEMBL4715736, “Identification of anticancer agents based on the thieno[2,3-b]pyridine and 1H-pyrazole molecular scaffolds” (2016).

System: MDA-MB-468
Assay: Growth inhibition of human MDA-MB-468 cells assessed as cell growth at 0.01 uM incubated for 48 hrs by sulforhodamine B assay relative to control
Type: functional
Details: read-out: Activity

Compound | growth at 0.01 µM [%]
Cc1cc(C)c(NC(=O)c2sc3nc4c(cc3c2N)CN(Cc2ccccc2)CC4)c(C)c1 | 99

System: HCT-15
Assay: Growth inhibition of human HCT-15 cells assessed as cell growth at 1 uM incubated for 48 hrs by sulforhodamine B assay relative to control
Type: functional
Details: read-out: Activity

Compound | growth at 1 µM [%]
Cc1cc(C)c(NC(=O)c2sc3nc4c(cc3c2N)CN(Cc2ccccc2)CC4)c(C)c1 | 68

System: A549
Assay: Growth inhibition of human A549/ATCC cells assessed as cell growth at 0.01 uM incubated for 48 hrs by sulforhodamine B assay relative to control
Type: functional
Details: read-out: Activity
In short: (§1)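 NCI Developmental Therapeutics Program NCI60 panel. Compounds that were active in the 10 µM one-dose screen went on to dose–response testing. Growth at each concentration is expressed relative to untreated control (100%). GI50 (concentration giving 50% of maximal inhibition of proliferation) and TGI (concentration giving total growth inhibition) were derived from the curves.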

Compound | growth at 0.01 µM [%]
Cc1cc(C)c(NC(=O)c2sc3nc4c(cc3c2N)CN(Cc2ccccc2)CC4)c(C)c1 | 96

System: RPMI-8226
Assay: Growth inhibition of human RPMI-8226 cells incubated for 48 hrs by sulforhodamine B assay
Type: functional
Details: not given
In short: (§2)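 NCI DTP 60-line human tumour panel. Dose-response curves were run only for ligands active in the initial 10 µM screen. GI50 (concentration giving 50% of maximal inhibition of proliferation) and TGI (concentration giving total growth inhibition) were derived from these curves.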

Compound | GI50 [µM] | LC50 [µM] | TGI [µM]
Cc1cc(C)c(NC(=O)c2sc3nc4c(cc3c2N)CN(Cc2ccccc2)CC4)c(C)c1 | 3.18 | > 100 | 35.1

System: TK-10
Assay: Growth inhibition of human TK-10 cells incubated for 48 hrs by sulforhodamine B assay
Type: functional
Details: not given
In short: as §2

Compound | GI50 [µM] | TGI [µM]
Cc1cc(C)c(NC(=O)c2sc3nc4c(cc3c2N)CN(Cc2ccccc2)CC4)c(C)c1 | 5.06 | > 100

Same assay, conditions: read-out: LC50 (the source's name)

Compound | CC50 [µM]
Cc1cc(C)c(NC(=O)c2sc3nc4c(cc3c2N)CN(Cc2ccccc2)CC4)c(C)c1 | > 100

System: SK-MEL-5
Assay: Growth inhibition of human SK-MEL-5 cells incubated for 48 hrs by sulforhodamine B assay
Type: functional
Details: not given
In short: as §2

Compound | GI50 [µM] | LC50 [µM] | TGI [µM]
Cc1cc(C)c(NC(=O)c2sc3nc4c(cc3c2N)CN(Cc2ccccc2)CC4)c(C)c1 | 1.47 | > 100 | 11.5

System: NCI/ADR-RES
Assay: Growth inhibition of human NCI/ADR-RES cells assessed as cell growth at 1 uM incubated for 48 hrs by sulforhodamine B assay relative to control
Type: functional
Details: read-out: Activity

Compound | growth at 1 µM [%]
Cc1cc(C)c(NC(=O)c2sc3nc4c(cc3c2N)CN(Cc2ccccc2)CC4)c(C)c1 | 69

System: SK-MEL-2
Assay: Growth inhibition of human SK-MEL-2 cells incubated for 48 hrs by sulforhodamine B assay
Type: functional
Details: not given
In short: as §2

Compound | GI50 [µM] | LC50 [µM] | TGI [µM]
Cc1cc(C)c(NC(=O)c2sc3nc4c(cc3c2N)CN(Cc2ccccc2)CC4)c(C)c1 | 5.59 | > 100 | > 100

System: UO-31
Assay: Growth inhibition of human UO-31 cells assessed as cell growth at 0.01 uM incubated for 48 hrs by sulforhodamine B assay relative to control
Type: functional
Details: read-out: Activity

Compound | growth at 0.01 µM [%]
Cc1cc(C)c(NC(=O)c2sc3nc4c(cc3c2N)CN(Cc2ccccc2)CC4)c(C)c1 | 91

System: NCI-H522
Assay: Growth inhibition of human NCI-H522 cells incubated for 48 hrs by sulforhodamine B assay
Type: functional
Details: not given
In short: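 NCI60 panel at the NCI Developmental Therapeutics Program. Only compounds active in the 10 µM screen went to dose-response testing. GI50, the concentration giving 50% of maximal inhibition of proliferation, and TGI, the concentration giving total growth inhibition, were derived from the dose-response curves.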

Compound | GI50 [µM] | LC50 [µM] | TGI [µM]
Cc1cc(C)c(NC(=O)c2sc3nc4c(cc3c2N)CN(Cc2ccccc2)CC4)c(C)c1 | 1.6 | > 100 | 6.83

System: IGROV-1
Assay: Growth inhibition of human IGROV-1 cells assessed as cell growth at 1 uM incubated for 48 hrs by sulforhodamine B assay relative to control
Type: functional
Details: read-out: Activity

Compound | growth at 1 µM [%]
Cc1cc(C)c(NC(=O)c2sc3nc4c(cc3c2N)CN(Cc2ccccc2)CC4)c(C)c1 | 85

System: SK-OV-3
Assay: Growth inhibition of human SK-OV-3 cells assessed as cell growth at 1 uM incubated for 48 hrs by sulforhodamine B assay relative to control
Type: functional
Details: read-out: Activity

Compound | growth at 1 µM [%]
Cc1cc(C)c(NC(=O)c2sc3nc4c(cc3c2N)CN(Cc2ccccc2)CC4)c(C)c1 | 88

System: M14
Assay: Growth inhibition of human M14 cells assessed as cell growth at 0.01 uM incubated for 48 hrs by sulforhodamine B assay relative to control
Type: functional
Details: read-out: Activity

Compound | growth at 0.01 µM [%]
Cc1cc(C)c(NC(=O)c2sc3nc4c(cc3c2N)CN(Cc2ccccc2)CC4)c(C)c1 | 91

System: DU-145
Assay: Growth inhibition of human DU-145 cells assessed as cell growth at 0.01 uM incubated for 48 hrs by sulforhodamine B assay relative to control
Type: functional
Details: read-out: Activity
In short: as §1

Compound | growth at 0.01 µM [%]
Cc1cc(C)c(NC(=O)c2sc3nc4c(cc3c2N)CN(Cc2ccccc2)CC4)c(C)c1 | 104
